Laboratory results published in ChEMBL document CHEMBL4406856, “Structure based design, synthesis and in vitro antitumour activity of tiazofurin stereoisomers with nitrogen functions at the C-2' or C-3' positions” (Eur J Med Chem, 2019).
Calls of active or inactive are those of the source. No cut-off for these calls is given here.

Columns and labels:
[1] = test system: K562; assay: Induction of apoptosis in human K562 cells incubated for 24 hrs by annexin V FITC and propidium iodide staining based flow cytometry relative to control; assay type: functional; set-up: concentration or dose not given beside the values
[2] = test system: K562; assay: Potency index, ratio of tiazofurin IC50 to compound IC50 for cytotoxicity against human K562 cells incubated for 72 hrs by MTT assay; assay type: functional
[3] = test system: HeLa; assay: Potency index, ratio of tiazofurin IC50 to compound IC50 for cytotoxicity against human HeLa cells incubated for 72 hrs by MTT assay; assay type: functional
[4] = test system: K562; assay: Potency index, ratio of doxorubicin IC50 to compound IC50 for cytotoxicity against human K562 cells incubated for 72 hrs by MTT assay; assay type: functional
[5] = test system: K562; assay: Cell cycle arrest in human K562 cells assessed as accumulation in G2/M phase incubated for 72 hrs by propidium iodide staining based flow cytometry (reference value: 15.45%); assay type: functional
In short: (§1)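 Exponentially growing K562 cells treated for 24 or 72 h, untreated cells as control; cells stained with propidium iodide and DNA content read by flow cytometry. Phase distribution (subG1, G0/G1, S, G2/M) taken from one-parameter histograms, subG1 scored as hypodiploid, apoptotic cells.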

[6] = test system: K562; assay: Cell cycle arrest in human K562 cells assessed as accumulation in S phase incubated for 72 hrs by propidium iodide staining based flow cytometry (reference value: 36.05%); assay type: functional; in short: as §1
[7] = test system: K562; assay: Cell cycle arrest in human K562 cells assessed as accumulation in G0/G1 phase incubated for 72 hrs by propidium iodide staining based flow cytometry (reference value: 45.43%); assay type: functional; in short: as §1
[8] = test system: K562; assay: Cell cycle arrest in human K562 cells assessed as accumulation in SubG1 phase incubated for 72 hrs by propidium iodide staining based flow cytometry (reference value: 3.07%); assay type: functional; in short: as §1
[9] = test system: K562; assay: Induction of apoptosis in human K562 cells incubated for 72 hrs by annexin V FITC and propidium iodide staining based flow cytometry relative to control; assay type: functional; set-up: concentration or dose not given beside the values
In short: (§2)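 K562 cells treated for 72 h, stained with Annexin V-FITC/propidium iodide and analysed by flow cytometry. Apoptotic, necrotic and live fractions scored as percent of gated cells; specific apoptosis and specific necrosis calculated from these counts.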

[10] = test system: K562; assay: Induction of necrosis in human K562 cells incubated for 72 hrs by annexin V FITC and propidium iodide staining based flow cytometry relative to control; assay type: functional; set-up: concentration or dose not given beside the values; in short: as §2
[11] = test system: K562; assay: Induction of apoptosis in human K562 cells assessed as Bcl2 level incubated for 72 hrs by Western blot analysis (reference value: 100%); assay type: functional
In short: (§3)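 K562 cells treated for 72 h; Bcl-2, BAX, caspase 3 precursor (32 kDa), caspase 3 active subunit (18 kDa) and PARP (112 and 85 kDa) measured by Western blot and expressed as % of untreated control.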

[12] = test system: K562; assay: Induction of apoptosis in human K562 cells assessed as Bax level incubated for 72 hrs by Western blot analysis (reference value: 100%); assay type: functional; in short: as §3
[13] = test system: K562; assay: Induction of apoptosis in human K562 cells assessed as 32 kDa Caspase 3 precursor level incubated for 72 hrs by Western blot analysis (reference value: 100%); assay type: functional; in short: as §3
[14] = test system: K562; assay: Induction of apoptosis in human K562 cells assessed as 18 kDa Caspase 3 active subunit level incubated for 72 hrs by Western blot analysis (reference value: 100%); assay type: functional; in short: as §3
[15] = test system: K562; assay: Induction of apoptosis in human K562 cells assessed as 112 kDa PARP level incubated for 72 hrs by Western blot analysis (reference value: 100%); assay type: functional; in short: as §3
[16] = test system: K562; assay: Induction of apoptosis in human K562 cells assessed as 85 kDa PARP level incubated for 72 hrs by Western blot analysis (reference value: 100%); assay type: functional; in short: as §3
[17] = test system: K562; assay: Induction of apoptosis in human K562 cells assessed as reduction in cell membrane integrity at cytotoxic IC50 incubated for 72 hrs by acridine orange and ethidium bromide double staining based fluorescence microscopy; assay type: functional
[18] = test system: K562; assay: Genotoxicity in human K562 cells assessed as increase in DNA damage at cytotoxic IC50 incubated for 72 hrs by comet assay; assay type: toxicity, cell-based; details: k562, 72 h
In short: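 Modified alkaline comet assay: cells set in agarose on slides, electrophoresed horizontally, stained with ethidium bromide and imaged by fluorescence microscopy. 50 comets scored per sample; mean tail moment used as the DNA-damage measure.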

[19] = test system: K562; assay: Induction of necrosis in human K562 cells incubated for 24 hrs by annexin V FITC and propidium iodide staining based flow cytometry relative to control; assay type: functional; set-up: concentration or dose not given beside the values
[20] = test system: HL-60; assay: Potency index, ratio of tiazofurin IC50 to compound IC50 for cytotoxicity against human HL60 cells incubated for 72 hrs by MTT assay; assay type: functional
[21] = test system: HL-60; assay: Potency index, ratio of doxorubicin IC50 to compound IC50 for cytotoxicity against human HL60 cells incubated for 72 hrs by MTT assay; assay type: functional
[22] = test system: Raji; assay: Potency index, ratio of tiazofurin IC50 to compound IC50 for cytotoxicity against human Raji cells incubated for 72 hrs by MTT assay; assay type: functional
[23] = test system: K562; assay: Cell cycle arrest in human K562 cells assessed as accumulation in G2/M phase incubated for 24 hrs by propidium iodide staining based flow cytometry (reference value: 14.29%); assay type: functional; in short: as §1
[24] = test system: K562; assay: Cell cycle arrest in human K562 cells assessed as accumulation in S phase incubated for 24 hrs by propidium iodide staining based flow cytometry (reference value: 48.38%); assay type: functional; in short: as §1
[25] = test system: K562; assay: Cell cycle arrest in human K562 cells assessed as accumulation in G0/G1 phase incubated for 24 hrs by propidium iodide staining based flow cytometry (reference value: 36.28%); assay type: functional; in short: as §1
[26] = test system: K562; assay: Cell cycle arrest in human K562 cells assessed as accumulation in sub-G1 phase incubated for 24 hrs by propidium iodide staining based flow cytometry (reference value: 1.05%); assay type: functional; in short: as §1
[27] = test system: K562; assay: Cell cycle arrest in human K562 cells assessed as decrease in cell accumulation at G2/M phase incubated for 72 hrs by propidium iodide staining based flow cytometry relative to tiazofurin; assay type: functional; in short: as §1
[28] = test system: K562; assay: Antiproliferative activity against human K562 cells assessed as reduction in cell growth incubated for 72 hrs by MTT assay; assay type: functional, cell-based; details: K562, 72 h
In short: (§4)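 Colorimetric MTT assay on human tumour lines K562 (chronic myeloid leukemia), HL-60 (promyelocytic leukemia), Jurkat (T cell leukemia), Raji (Burkitt's lymphoma), HT-29 (colorectal adenocarcinoma), HeLa (cervix adenocarcinoma) and normal lung fibroblast MRC-5; cells exposed to compounds for 72 h.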

[29] = test system: HL-60; assay: Antiproliferative activity against human HL60 cells assessed as reduction in cell growth incubated for 72 hrs by MTT assay; assay type: functional, cell-based; details: HL-60, 72 h
In short: as §4, with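 “h. IC50 taken as concentration giving 50% growth inhibition versus untreated control.” for “h.”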

[30] = test system: Jurkat; assay: Antiproliferative activity against human Jurkat cells assessed as reduction in cell growth incubated for 72 hrs by MTT assay; assay type: functional, cell-based
In short: as §4, with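 “h. IC50 taken as concentration giving 50% growth inhibition versus untreated control.” for “h.”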

[31] = test system: Raji; assay: Antiproliferative activity against human Raji cells assessed as reduction in cell growth incubated for 72 hrs by MTT assay; assay type: functional, cell-based; in short: as §4
[32] = test system: HT-29; assay: Antiproliferative activity against human HT-29 cells assessed as reduction in cell growth incubated for 72 hrs by MTT assay; assay type: functional, cell-based; details: HT-29, 72 h
In short: as §4, with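 “h. IC50 taken as concentration giving 50% growth inhibition versus untreated control.” for “h.”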

[33] = test system: HeLa; assay: Antiproliferative activity against human HeLa cells assessed as reduction in cell growth incubated for 72 hrs by MTT assay; assay type: functional, cell-based
In short: as §4, with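 “h. IC50 taken as concentration giving 50% growth inhibition versus untreated control.” for “h.”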

[34] = test system: MRC5; assay: Cytotoxicity against human MRC5 cells assessed as reduction in cell viability incubated for 72 hrs by MTT assay; assay type: cell-based; details: MRC5, 72 h; in short: as §4
[35] = test system: K562; assay: Induction of apoptosis in human K562 cells incubated for 72 hrs by annexin V FITC and propidium iodide staining based flow cytometry relative to tiazofurin; assay type: functional; in short: as §2

| SMILES | Activity [1] [%] | Activity [5] [%] | Activity [6] [%] | Activity [7] [%] | Activity [8] [%] | Activity [9] [%] | Activity [10] [%] | Activity [11] [%] | Activity [12] [%] | Activity [13] [%] | Activity [14] [%] | Activity [15] [%] | Activity [16] [%] | Activity [17] | Activity [18] | Activity [19] [%] | Activity [23] [%] | Activity [24] [%] | Activity [25] [%] | Activity [26] [%] | further results |
| --- | --- | --- | --- | --- | --- | --- | --- | --- | --- | --- | --- | --- | --- | --- | --- | --- | --- | --- | --- | --- | --- |
| NC(=O)c1csc([C@@H]2O[C@H](CO)[C@H](O)[C@H]2O)n1 | 11.28 | 11.6 | 32.94 | 41.86 | 13.6 | 16.69 | 21.08 | 436.51 | 180.18 | 4433.8 | 230.09 | 665.4 | 552.68 | Active | Toxic | 5.36 | 8.45 | 51 | 38.15 | 2.39 | Ratio IC50 [2]: 2 - 48; Ratio IC50 [3]: 2 - 48; Ratio IC50 [4]: 2; Ratio IC50 [20]: 2 - 48; Ratio IC50 [21]: 7; Ratio IC50 [22]: 2 - 48; fold change (FC) [27]: 2 - 2.4 |
| NC(=O)c1csc([C@@H]2O[C@H](CO)[C@@H](O)[C@H]2O)n1 [TIAZOFURIN] | -0.34 | 5.74 | 33.62 | 35.66 | 24.99 | 13.71 | 13.71 | 344.33 | 338.37 | 1302.79 | 89.69 | 299.68 | 214.99 | Active | Toxic | 3.76 | 7.55 | 53.16 | 37.08 | 2.22 | – |
| NC(=O)c1csc([C@@H]2O[C@H](CO)[C@@H](O)[C@@H]2N)n1 | 7.07 | 10.79 | 34.2 | 37.94 | 17.08 | 23.39 | 9.82 | 414.66 | 193 | 1144.41 | 153.73 | 387.73 | 570.91 | – | – | 9.58 | 9.11 | 52.43 | 36.67 | 2.58 | IC50 [28]: 1970 nM; IC50 [29]: 1020 nM; IC50 [30]: 40 nM; IC50 [31]: 1030 nM; IC50 [32]: 23.4 µM; IC50 [33]: 1030 nM; IC50 [34]: > 100 µM; fold change (FC) [27]: 2 - 2.4; fold change (FC) [35]: 2 |
